Laboratory results published in ChEMBL document CHEMBL2062460, “Disubstituted thiourea derivatives and their activity on CNS: synthesis and biological evaluation” (Eur J Med Chem, 2012).
Converted amounts (≈) assume the structure as drawn. The source made the active and inactive calls. The calls are words filed in the database; no cut-off is given here.

Columns and labels:
[1] = test system: Staphylococcus epidermidis; experiment: Antibacterial activity against Staphylococcus epidermidis ATCC 12228 after 18 hrs by twofold serial agar dilution technique; format: functional; conditions: ATCC 12228, 18 h
Method in brief: (§1)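 Twofold serial agar dilution on Mueller–Hinton II agar, following CLSI guidelines. Compounds were dissolved in methanol or DMSO and tested at final agar concentrations of 3.125–400 µg/mL. Final inoculum was 10^4 CFU/mL.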

Staphylococcus aureus [2] = experiment: Antibacterial activity against methicillin-susceptible Staphylococcus aureus clinical isolate 372/09 after 18 hrs by twofold serial agar dilution technique; format: functional; conditions: clinical isolate 372/09, 18 h
Method in brief: (§2)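 Clinical isolates came from patients in Warsaw Medical University Hospitals and were classed as methicillin-susceptible or -resistant. MIC was determined by twofold serial agar dilution on Mueller–Hinton II agar (CLSI), 3.125–400 µg/mL in agar, with compounds in methanol or DMSO. Inoculum was 10^4 CFU/mL and plates were read after 18 h at 35 °C.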

[3] = test system: Staphylococcus epidermidis; experiment: Antibacterial activity against methicillin-resistant Staphylococcus epidermidis clinical isolate 311/08 after 18 hrs by twofold serial agar dilution technique; format: functional; conditions: clinical isolate 311/08, 18 h; method in brief: as §2
Staphylococcus aureus [4] = experiment: Antibacterial activity against methicillin-susceptible Staphylococcus aureus clinical isolate 338/08 after 18 hrs by twofold serial agar dilution technique; format: functional; conditions: clinical isolate 338/08, 18 h; method in brief: as §2
Staphylococcus aureus [5] = experiment: Antibacterial activity against methicillin-resistant Staphylococcus aureus clinical isolate 306/08 after 18 hrs by twofold serial agar dilution technique; format: functional; conditions: clinical isolate 306/08, 18 h; method in brief: as §2
Enterococcus hirae = experiment: Antibacterial activity against Enterococcus hirae ATCC 10541 after 18 hrs by twofold serial agar dilution technique; format: functional; conditions: ATCC 10541, 18 h
Staphylococcus aureus [6] = experiment: Antibacterial activity against Staphylococcus aureus ATCC 25923 after 18 hrs by twofold serial agar dilution technique; format: functional; conditions: ATCC 25923, 18 h; method in brief: as §1
Staphylococcus aureus [7] = experiment: Antibacterial activity against methicillin-susceptible Staphylococcus aureus clinical isolate 269/08 after 18 hrs by twofold serial agar dilution technique; format: functional; conditions: clinical isolate 269/08, 18 h; method in brief: as §2
Staphylococcus aureus [8] = experiment: Antibacterial activity against methicillin-resistant Staphylococcus aureus clinical isolate 356/09 after 18 hrs by twofold serial agar dilution technique; format: functional; conditions: clinical isolate 356/09, 18 h; method in brief: as §2
[9] = test system: Staphylococcus epidermidis; experiment: Antibacterial activity against methicillin-resistant Staphylococcus epidermidis clinical isolate 377/09 after 18 hrs by twofold serial agar dilution technique; format: functional; conditions: clinical isolate 377/09, 18 h; method in brief: as §2
Staphylococcus aureus [10] = experiment: Antibacterial activity against methicillin-resistant Staphylococcus aureus clinical isolate 309/08 after 18 hrs by twofold serial agar dilution technique; format: functional; conditions: clinical isolate 309/08, 18 h; method in brief: as §2
Candida albicans = experiment: Antifungal activity against Candida albicans ATCC 10231 at 400 ug/disc after 18 hrs by disc diffusion method; format: functional, organism-based
Method in brief: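 Yeasts tested by disc diffusion (CLSI) on RPMI agar with 2% glucose; 9 mm paper discs bearing 400 µg compound from methanol or DMSO solution; inhibition zone diameter read after 18 h at 35 °C.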

[11] = test system: Bordetella bronchiseptica; experiment: Antibacterial activity against Bordetella bronchiseptica ATCC 4617 at 400 ug/disc after 18 hrs by disc diffusion method; format: functional, organism-based
Method in brief: (§3)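 Disc diffusion per CLSI on Mueller–Hinton II agar; 9 mm paper discs loaded from methanol or DMSO solutions to 400 µg per disc, dried; growth inhibition zone diameter read after 18 h at 35 °C.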

Proteus vulgaris = experiment: Antibacterial activity against Proteus vulgaris NCTC 4635 at 400 ug/disc after 18 hrs by disc diffusion method; format: functional, organism-based; method in brief: as §3
Pseudomonas aeruginosa [12] = experiment: Antibacterial activity against Pseudomonas aeruginosa ATCC 15442 at 400 ug/disc after 18 hrs by disc diffusion method; format: functional, organism-based; method in brief: as §3
Staphylococcus aureus [13] = experiment: Antibacterial activity against Staphylococcus aureus ATCC 25923 at 400 ug/disc after 18 hrs by disc diffusion method; format: functional; method in brief: as §3
Bacillus subtilis [14] = experiment: Antibacterial activity against Bacillus subtilis ATCC 6633 after 18 hrs by twofold serial agar dilution technique; format: functional; conditions: ATCC 6633, 18 h
Staphylococcus aureus [15] = experiment: Antibacterial activity against Staphylococcus aureus ATCC 6538 at 400 ug/disc after 18 hrs by disc diffusion method; format: functional; method in brief: as §3
Bacillus cereus = experiment: Antibacterial activity against Bacillus cereus ATCC 11778 at 400 ug/disc after 18 hrs by disc diffusion method; format: functional; conditions: ATCC 11778, 18 h, read-out: DIZ; method in brief: as §3
Micrococcus luteus [16] = experiment: Antibacterial activity against Micrococcus luteus ATCC 10240 after 18 hrs by twofold serial agar dilution technique; format: functional; conditions: ATCC 10240, 18 h
Staphylococcus aureus [17] = experiment: Antibacterial activity against methicillin-resistant Staphylococcus aureus clinical isolate 277/08 after 18 hrs by twofold serial agar dilution technique; format: functional; conditions: clinical isolate 277/08, 18 h; method in brief: as §2
[18] = test system: Staphylococcus epidermidis; experiment: Antibacterial activity against methicillin-resistant Staphylococcus epidermidis clinical isolate 341/09 after 18 hrs by twofold serial agar dilution technique; format: functional; conditions: clinical isolate 341/09, 18 h; method in brief: as §2
Staphylococcus aureus [19] = experiment: Antibacterial activity against Staphylococcus aureus NCTC 4163 after 18 hrs by twofold serial agar dilution technique; format: functional; conditions: NCTC 4163, 18 h; method in brief: as §1
Staphylococcus aureus [20] = experiment: Antibacterial activity against methicillin-susceptible Staphylococcus aureus clinical isolate 367/09 after 18 hrs by twofold serial agar dilution technique; format: functional; conditions: clinical isolate 367/09, 18 h; method in brief: as §2
Staphylococcus aureus [21] = experiment: Antibacterial activity against Staphylococcus aureus ATCC 6538 after 18 hrs by twofold serial agar dilution technique; format: functional; conditions: ATCC 6538, 18 h; method in brief: as §1
Bacillus subtilis [22] = experiment: Antibacterial activity against Bacillus subtilis ATCC 6633 at 400 ug/disc after 18 hrs by disc diffusion method; format: functional; conditions: ATCC 6633, 18 h, read-out: DIZ; method in brief: as §3
[23] = test system: Staphylococcus epidermidis; experiment: Antibacterial activity against methicillin-resistant Staphylococcus epidermidis clinical isolate 316/08 after 18 hrs by twofold serial agar dilution technique; format: functional; conditions: clinical isolate 316/08, 18 h; method in brief: as §2
Staphylococcus aureus [24] = experiment: Antibacterial activity against methicillin-resistant Staphylococcus aureus clinical isolate 376/09 after 18 hrs by twofold serial agar dilution technique; format: functional; conditions: clinical isolate 376/09, 18 h; method in brief: as §2
Staphylococcus aureus [25] = experiment: Antibacterial activity against methicillin-susceptible Staphylococcus aureus clinical isolate 339/09 after 18 hrs by twofold serial agar dilution technique; format: functional; conditions: clinical isolate 339/09, 18 h; method in brief: as §2
Micrococcus luteus [26] = experiment: Antibacterial activity against Micrococcus luteus ATCC 9341 at 400 ug/disc after 18 hrs by disc diffusion method; format: functional; conditions: ATCC 9341, 18 h, read-out: DIZ; method in brief: as §3
Pseudomonas aeruginosa [27] = experiment: Antibacterial activity against Pseudomonas aeruginosa NCTC 6749 at 400 ug/disc after 18 hrs by disc diffusion method; format: functional, organism-based; method in brief: as §3
Micrococcus luteus [28] = experiment: Antibacterial activity against Micrococcus luteus ATCC 9341 after 18 hrs by twofold serial agar dilution technique; format: functional; conditions: ATCC 9341, 18 h
Staphylococcus aureus [29] = experiment: Antibacterial activity against Staphylococcus aureus NCTC 4163 at 400 ug/disc after 18 hrs by disc diffusion method; format: functional; method in brief: as §3
[30] = test system: Staphylococcus epidermidis; experiment: Antibacterial activity against methicillin-resistant Staphylococcus epidermidis clinical isolate 342/09 after 18 hrs by twofold serial agar dilution technique; format: functional; conditions: clinical isolate 342/09, 18 h; method in brief: as §2
Staphylococcus aureus [31] = experiment: Antibacterial activity against methicillin-resistant Staphylococcus aureus clinical isolate 307/08 after 18 hrs by twofold serial agar dilution technique; format: functional; conditions: clinical isolate 307/08, 18 h; method in brief: as §2
Pseudomonas aeruginosa [32] = experiment: Antibacterial activity against Pseudomonas aeruginosa ATCC 27853 at 400 ug/disc after 18 hrs by disc diffusion method; format: functional, organism-based; method in brief: as §3
[33] = test system: Staphylococcus epidermidis; experiment: Antibacterial activity against methicillin-resistant Staphylococcus epidermidis clinical isolate 340/09 after 18 hrs by twofold serial agar dilution technique; format: functional; conditions: clinical isolate 340/09, 18 h; method in brief: as §2

Work on `S=C(Nc1ccccc1)Nc1nc[nH]n1` yielded an MIC [1] of 50 mg/L (≈ 228 µM), an MIC (Staphylococcus aureus [2]) of 50 mg/L (≈ 228 µM) and an MIC [3] of 100 mg/L (≈ 456 µM). It also gave an MIC (Staphylococcus aureus [4]) of 50 mg/L (≈ 228 µM), an MIC (Staphylococcus aureus [5]) of 50 mg/L (≈ 228 µM) and an MIC (Enterococcus hirae) of 200 mg/L (≈ 912 µM). It also gave an MIC (Staphylococcus aureus [6]) of 100 mg/L (≈ 456 µM), an MIC (Staphylococcus aureus [7]) of 50 mg/L (≈ 228 µM) and an MIC (Staphylococcus aureus [8]) of 50 mg/L (≈ 228 µM). For the same molecule, the MIC [9] was 50 mg/L (≈ 228 µM), the MIC (Staphylococcus aureus [10]) was 50 mg/L (≈ 228 µM) and the “diameter of the inhibition zone (DIZ)” value (Candida albicans) was “inactive”. The “diameter of the inhibition zone (DIZ)” value [11] was “inactive”, the “diameter of the inhibition zone (DIZ)” value (Proteus vulgaris) was “inactive” and the “diameter of the inhibition zone (DIZ)” value (Pseudomonas aeruginosa [12]) was “inactive”. For the same molecule, the “diameter of the inhibition zone (DIZ)” value (Staphylococcus aureus [13]) was “inactive”, the MIC (Bacillus subtilis [14]) was 50 mg/L (≈ 228 µM) and the “diameter of the inhibition zone (DIZ)” value (Staphylococcus aureus [15]) was “inactive”. The zone of inhibition at 400 µg/disc (Bacillus cereus) was 12 mm, the MIC (Micrococcus luteus [16]) was 50 mg/L (≈ 228 µM) and the MIC (Staphylococcus aureus [17]) was 50 mg/L (≈ 228 µM). It also gave an MIC [18] of 100 mg/L (≈ 456 µM), an MIC (Staphylococcus aureus [19]) of 100 mg/L (≈ 456 µM) and an MIC (Staphylococcus aureus [20]) of 50 mg/L (≈ 228 µM). It also gave an MIC (Staphylococcus aureus [21]) of 100 mg/L (≈ 456 µM), a zone of inhibition at 400 µg/disc (Bacillus subtilis [22]) of 16 mm and an MIC [23] of 100 mg/L (≈ 456 µM). For the same molecule, the MIC (Staphylococcus aureus [24]) was 50 mg/L (≈ 228 µM), the MIC (Staphylococcus aureus [25]) was 50 mg/L (≈ 228 µM) and the zone of inhibition at 400 µg/disc (Micrococcus luteus [26]) was 14 mm. For the same molecule, the “diameter of the inhibition zone (DIZ)” value (Pseudomonas aeruginosa [27]) was “inactive”, the MIC (Micrococcus luteus [28]) was 50 mg/L (≈ 228 µM) and the “diameter of the inhibition zone (DIZ)” value (Staphylococcus aureus [29]) was “inactive”. For the same molecule, the MIC [30] was 200 mg/L (≈ 912 µM), the MIC (Staphylococcus aureus [31]) was 50 mg/L (≈ 228 µM) and the “diameter of the inhibition zone (DIZ)” value (Pseudomonas aeruginosa [32]) was “inactive”. For the same molecule, the MIC [33] was 50 mg/L (≈ 228 µM).
